Experimental data: ChEMBL document CHEMBL2146441, “2,6-Disubstituted imidazo[2,1-b][1,3,4]thiadiazoles: search for anticancer agents” (2012)

Tests used:
Format in all cases: functional
NCI-H322M = experiment: Cytotoxicity against human NCI-H322M cells assessed as cell growth at 10^-5 M after 48 hrs by SRB assay; conditions: read-out: Activity
KM12 = experiment: Cytotoxicity against human KM12 cells assessed as cell growth at 10^-5 M after 48 hrs by SRB assay; conditions: KM12, 48 h, read-out: Activity
U-251 [1] = experiment: Cytotoxicity against human U251 cells assessed as cell growth at 10^-5 M after 48 hrs by SRB assay; conditions: U-251, 48 h, read-out: Activity
M14 [2] = experiment: Cytotoxicity against human M14 cells assessed as cell growth at 10^-5 M after 48 hrs by SRB assay; conditions: M14, 48 h, read-out: Activity
OVCAR-3 = experiment: Cytotoxicity against human OVCAR3 cells assessed as cell growth at 10^-5 M after 48 hrs by SRB assay; conditions: OVCAR-3, 48 h, read-out: Activity
TK-10 = experiment: Cytotoxicity against human TK10 cells assessed as cell growth at 10^-5 M after 48 hrs by SRB assay; conditions: TK-10, 48 h, read-out: Activity
PC-3 = experiment: Cytotoxicity against human PC3 cells assessed as cell growth at 10^-5 M after 48 hrs by SRB assay; conditions: PC-3, 48 h, read-out: Activity
DU-145 = experiment: Cytotoxicity against human DU145 cells assessed as cell growth at 10^-5 M after 48 hrs by SRB assay; conditions: DU-145, 48 h, read-out: Activity
Outline: (§1)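 NCI-60 screen: lines kept in RPMI 1640 with 5% FBS, seeded at 5000–40,000 cells/well by doubling time, preincubated 24 h at 37 °C in 5% CO2. Time-zero plates TCA-fixed at drug addition. DMSO stocks diluted in medium, 48 h exposure. Fixation in cold TCA (final 10% adherent, 16% suspension), 0.4% SRB stain, solubilised in 10 mM Tris base, A515. Percent growth computed against control and time-zero.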

SK-MEL-2 = experiment: Growth inhibition of human SK-MEL-2 cells after 48 hrs by SRB assay; conditions: SK-MEL-2, 48 h; for CC50: read-out: LC50 (the source's name)
Outline: (§2)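 Adherent NCI-60 lines grown in RPMI 1640 with 5% FBS, seeded at 5000–40,000 cells/well, and preincubated 24 h at 37 °C, 5% CO2. Compound, stocked in DMSO, given either once at 10^-5 M or at five 10-fold dilutions for 48 h. Cells fixed with cold TCA (final 10%), stained with 0.4% SRB, and read at 515 nm. GI50 taken as 50% reduction in net protein increase versus time-zero and control plates.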

RXF 393 [3] = experiment: Growth inhibition of human RXF393 cells after 48 hrs by SRB assay; conditions: RXF 393, 48 h; outline: as §2
EKVX [4] = experiment: Cytotoxicity against human EKVX cells assessed as cell growth at 10^-4 M after 48 hrs by SRB assay; conditions: read-out: Activity; outline: as §1
HOP-92 = experiment: Cytotoxicity against human HOP92 cells assessed as cell growth at 10^-4 M after 48 hrs by SRB assay; conditions: HOP-92, 48 h, read-out: Activity
Outline: (§3)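 NCI-60 five-dose screen. Cells were grown in RPMI 1640 with 5% FBS and seeded at 5000–40,000 cells/well according to doubling time. They were pre-incubated 24 h at 37 °C in 5% CO₂, and time-zero (Tz) plates were TCA-fixed at drug addition. Five 10-fold dilutions of DMSO stock were applied for 48 h. Read-out was SRB staining, 515 nm absorbance, with percent growth calculated versus Tz and untreated control.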

COLO = experiment: Cytotoxicity against human COLO […] cells assessed as cell growth at 10^-4 M after 48 hrs by SRB assay; conditions: read-out: Activity; outline: as §1
UACC-62 = experiment: Cytotoxicity against human UACC62 cells assessed as cell growth at 10^-4 M after 48 hrs by SRB assay; conditions: UACC-62, 48 h, read-out: Activity
CAKI-1 = experiment: Cytotoxicity against human Caki1 cells assessed as cell growth at 10^-4 M after 48 hrs by SRB assay; conditions: CAKI-1, 48 h, read-out: Activity; outline: as §1
BT-549 = experiment: Cytotoxicity against human BT549 cells assessed as cell growth at 10^-4 M after 48 hrs by SRB assay; conditions: BT-549, 48 h, read-out: Activity; outline: as §1
OVCAR-5 = experiment: Cytotoxicity against human OVCAR5 cells assessed as cell growth at 10^-7 M after 48 hrs by SRB assay; conditions: OVCAR-5, 48 h, read-out: Activity
EKVX [5] = experiment: Cytotoxicity against human EKVX cells assessed as cell growth at 10^-8 M after 48 hrs by SRB assay; conditions: read-out: Activity; outline: as §1
HOP-62 [6] = experiment: Cytotoxicity against human HOP62 cells assessed as cell growth at 10^-8 M after 48 hrs by SRB assay; conditions: HOP-62, 48 h, read-out: Activity; outline: as §3
NCI-H226 = experiment: Cytotoxicity against human NCI-H226 cells assessed as cell growth at 10^-8 M after 48 hrs by SRB assay; conditions: NCI-H226, 48 h, read-out: Activity
U-251 [7] = experiment: Cytotoxicity against human U251 cells assessed as cell growth at 10^-8 M after 48 hrs by SRB assay; conditions: U-251, 48 h, read-out: Activity
M14 [8] = experiment: Cytotoxicity against human M14 cells assessed as cell growth at 10^-8 M after 48 hrs by SRB assay; conditions: M14, 48 h, read-out: Activity
OVCAR-8 = experiment: Cytotoxicity against human OVCAR8 cells assessed as cell growth at 10^-8 M after 48 hrs by SRB assay; conditions: OVCAR-8, 48 h, read-out: Activity
RXF 393 [9] = experiment: Cytotoxicity against human RXF393 cells assessed as cell growth at 10^-8 M after 48 hrs by SRB assay; conditions: RXF 393, 48 h, read-out: Activity
SW-620 = experiment: Cytotoxicity against human SW620 cells assessed as cell growth at 10^-6 M after 48 hrs by SRB assay; conditions: SW-620, 48 h, read-out: Activity
OVCAR-4 = experiment: Cytotoxicity against human OVCAR4 cells assessed as cell growth at 10^-6 M after 48 hrs by SRB assay; conditions: OVCAR-4, 48 h, read-out: Activity
HOP-62 [10] = experiment: Growth inhibition of human HOP62 cells after 48 hrs by SRB assay; conditions: HOP-62, 48 h; outline: as §2
HCC 2998 = experiment: Growth inhibition of human HCC2998 cells after 48 hrs by SRB assay; conditions: HCC 2998, 48 h; outline: as §2
HT-29 = experiment: Growth inhibition of human HT-29 cells after 48 hrs by SRB assay; conditions: HT-29, 48 h; outline: as §2
MDA-MB-468 = experiment: Cytotoxicity against human MDA-MB-468 cells assessed as cell growth at 10^-6 M after 48 hrs by SRB assay; conditions: MDA-MB-468, 48 h, read-out: Activity
SR = experiment: Cytotoxicity against human SR cells assessed as cell growth at 10^-5 M after 48 hrs by SRB assay; conditions: read-out: Activity

SMILES: COc1ccc(-c2nn3cc(-c4cccc(N)c4)nc3s2)cc1
- growth at 10 µM (NCI-H322M): 44%
- growth at 10 µM (KM12): 37%
- growth at 10 µM (U-251 [1]): 44%
- growth at 10 µM (M14 [2]): 34%
- growth at 10 µM (OVCAR-3): 19%
- growth at 10 µM (TK-10): 41%
- growth at 10 µM (PC-3): 10%
- growth at 10 µM (DU-145): 41%
- GI50 (SK-MEL-2): 5.35 µM
- TGI (SK-MEL-2): 31.9 µM
- CC50 (SK-MEL-2): > 100 µM
- GI50 (RXF 393 [3]): 1.38 µM
- LC50 (RXF 393 [3]): 20.9 µM
- TGI (RXF 393 [3]): 4.66 µM
- growth at 100 µM (EKVX [4]): -18%
- growth at 100 µM (HOP-92): -52%
- growth at 100 µM (COLO): -56%
- growth at 100 µM (UACC-62): -41%
- growth at 100 µM (CAKI-1): -39%
- growth at 100 µM (BT-549): -25%
- growth at 0.1 µM (OVCAR-5): 103%
- growth at 0.01 µM (EKVX [5]): 81%
- growth at 0.01 µM (HOP-62 [6]): 97%
- growth at 0.01 µM (NCI-H226): 92%
- growth at 0.01 µM (U-251 [7]): 106%
- growth at 0.01 µM (M14 [8]): 101%
- growth at 0.01 µM (OVCAR-8): 104%
- growth at 0.01 µM (RXF 393 [9]): 90%
- growth at 1 µM (SW-620): 86%
- growth at 1 µM (OVCAR-4): 60%
- GI50 (HOP-62 [10]): 3.12 µM
- LC50 (concentration killing 50% of cells) (HOP-62 [10]): 87.6 µM
- TGI (HOP-62 [10]): 16.6 µM
- GI50 (HCC 2998): 1.08 µM
- LC50 (concentration causing 50% net cell kill) (HCC 2998): > 100 µM
- TGI (HCC 2998): > 100 µM
- GI50 (HT-29): 4.27 µM
- LC50 (concentration killing 50% of cells) (HT-29): > 100 µM
- TGI (HT-29): 23.2 µM
- growth at 1 µM (MDA-MB-468): 68%
- growth at 10 µM (SR): 26%

SMILES: COc1ccc(-c2nn3cc(-c4ccc(O)cc4O)nc3s2)cc1
- growth at 10 µM (NCI-H322M): 23%
- growth at 10 µM (KM12): 21%
- growth at 10 µM (U-251 [1]): -41%
- growth at 10 µM (M14 [2]): 17%
- growth at 10 µM (OVCAR-3): -7%
- growth at 10 µM (TK-10): 7%
- growth at 10 µM (PC-3): 14%
- growth at 10 µM (DU-145): 27%
- GI50 (SK-MEL-2): 2.85 µM
- TGI (SK-MEL-2): 14.2 µM
- CC50 (SK-MEL-2): > 100 µM
- GI50 (RXF 393 [3]): 1.09 µM
- LC50 (RXF 393 [3]): 5.74 µM
- TGI (RXF 393 [3]): 2.5 µM
- growth at 100 µM (EKVX [4]): -9%
- growth at 100 µM (HOP-92): -21%
- growth at 100 µM (COLO): -27%
- growth at 100 µM (UACC-62): -72%
- growth at 100 µM (CAKI-1): -9%
- growth at 100 µM (BT-549): -15%
- growth at 0.1 µM (OVCAR-5): 90%
- growth at 0.01 µM (EKVX [5]): 103%
- growth at 0.01 µM (HOP-62 [6]): 95%
- growth at 0.01 µM (NCI-H226): 94%
- growth at 0.01 µM (U-251 [7]): 97%
- growth at 0.01 µM (M14 [8]): 96%
- growth at 0.01 µM (OVCAR-8): 102%
- growth at 0.01 µM (RXF 393 [9]): 99%
- growth at 1 µM (SW-620): 86%
- growth at 1 µM (OVCAR-4): 68%
- GI50 (HOP-62 [10]): 1.88 µM
- LC50 (concentration killing 50% of cells) (HOP-62 [10]): > 100 µM
- TGI (HOP-62 [10]): 5.17 µM
- GI50 (HCC 2998): 4.37 µM
- LC50 (concentration causing 50% net cell kill) (HCC 2998): > 100 µM
- TGI (HCC 2998): 84.4 µM
- GI50 (HT-29): 2.95 µM
- LC50 (concentration killing 50% of cells) (HT-29): > 100 µM
- TGI (HT-29): 20.2 µM
- growth at 1 µM (MDA-MB-468): 59%
- growth at 10 µM (SR): 6%
